The source made the active and inactive calls. The rule behind the calls is not given here.
Assays:
MDA-MB-231 = test: Cytotoxicity against human MDA-MB-231 cells at 30 uM by MTS assay; assay type: functional, cell-based
A549 [1] = test: Cytotoxicity against human A549 cells at 30 uM by MTS assay relative to control; assay type: functional
In short: (§1)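 MTS read-out (CellTiter 96 AQueous One) of proliferation in A549 or HCT-116 cells grown in DMEM with 10% FBS at 37 °C, 5% CO2. Taxol-resistant A549 cells were exposed for 72 h. Compounds were screened at 30 μM versus vehicle, with ≥50% inhibition counted active. Actives were then tested over a concentration range for IC50. Triplicate wells, three independent experiments, mean ± SD.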

HeLa = test: Cytotoxicity against human HeLa cells at 30 uM by MTS assay; assay type: functional, cell-based
HT-29 = test: Cytotoxicity against human HT-29 cells at 30 uM by MTS assay; assay type: functional, cell-based
HCT-116 [2] = test: Cytotoxicity against human HCT116 cells at 30 uM by MTS assay relative to control; assay type: functional; in short: as §1
MCF7 = test: Cytotoxicity against human MCF7 cells at 30 uM by MTS assay; assay type: functional, cell-based
A549 [3] = test: Cytotoxicity against human A549 cells by MTS assay; assay type: functional, cell-based; in short: as §1
HCT-116 [4] = test: Cytotoxicity against human HCT116 cells by MTS assay; assay type: functional, cell-based; in short: as §1
Sus scrofa = species on record: Sus scrofa; test: Binding affinity to porcine tubulin after overnight incubation by streptavidin pull down assay
In short: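 Purified porcine neuronal tubulin incubated with biotin, biotinylated probe or control probe in NETN buffer at 4 °C. Streptavidin Dynabeads 1 h at 4 °C, six washes, then SDS-PAGE and α-tubulin immunoblot.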

A549 [5] = test: Binding affinity to tubulin alpha in human A549 cells immunoblot based based pull down assay; assay type: cell-based
In short: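 A549 lysate in NETN buffer incubated with biotin, biotinylated probe or control probe at 4 °C, then streptavidin Dynabeads 1 h at 4 °C. Beads washed six times, bound proteins run on SDS-PAGE and immunoblotted for α-tubulin.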

## Cc1cc2c(=O)[nH]c(CNC(=S)SCc3ccc(F)cc3F)nc2s1
MDA-MB-231
  Activity: inactive
A549 [1]
  Activity: inactive
HeLa
  Activity: inactive
HT-29
  Activity: inactive
HCT-116 [2]
  Activity: inactive
MCF7
  Activity: inactive

## COc1cccc(CSC(=S)NCc2nc3sc(C)cc3c(=O)[nH]2)c1
MDA-MB-231
  Activity: inactive
A549 [1]
  Activity: inactive
HeLa
  Activity: inactive
HT-29
  Activity: inactive
HCT-116 [2]
  Activity: inactive
MCF7
  Activity: inactive

## Cc1cc2c(=O)[nH]c(CNC(=S)SCc3ccc(Cl)cc3)nc2s1
MDA-MB-231
  Activity: inactive
A549 [1]
  Activity: inactive
HeLa
  Activity: inactive
HT-29
  Activity: inactive
HCT-116 [2]
  Activity: inactive
MCF7
  Activity: inactive

## Cc1cc2c(=O)[nH]c(CSC(=S)NCc3ccc([N+](=O)[O-])cc3)nc2s1
A549 [3]
  IC50: 12.3 µM
MDA-MB-231
  Activity: inactive
A549 [1]
  Activity: >=50%
HeLa
  Activity: inactive
HT-29
  Activity: inactive
HCT-116 [2]
  Activity: >=50%
HCT-116 [4]
  IC50: 20.2 µM
MCF7
  Activity: inactive

## Cc1cc2c(=O)[nH]c(CSC(=S)NCc3ccc(F)cc3)nc2s1
A549 [3]
  IC50: 18.9 µM
MDA-MB-231
  Activity: inactive
A549 [1]
  Activity: >=50%
HeLa
  Activity: inactive
HT-29
  Activity: inactive
HCT-116 [2]
  Activity: >=50%
HCT-116 [4]
  IC50: 28.7 µM
MCF7
  Activity: inactive

## COc1ccc(CNC(=S)SCc2nc3sc(C)cc3c(=O)[nH]2)c(OC)c1
A549 [3]
  IC50: > 30 µM
MDA-MB-231
  Activity: inactive
A549 [1]
  Activity: >=50%
HeLa
  Activity: inactive
HT-29
  Activity: inactive
HCT-116 [2]
  Activity: >=50%
HCT-116 [4]
  IC50: > 30 µM
MCF7
  Activity: inactive

## Cc1cc2c(=O)[nH]c(CNC(=S)SCc3ccc([N+](=O)[O-])cc3)nc2s1
MDA-MB-231
  Activity: inactive
A549 [1]
  Activity: inactive
HeLa
  Activity: inactive
HT-29
  Activity: inactive
HCT-116 [2]
  Activity: inactive
MCF7
  Activity: inactive

## COc1ccccc1CSC(=S)NCc1nc2sc(C)cc2c(=O)[nH]1
MDA-MB-231
  Activity: inactive
A549 [1]
  Activity: inactive
HeLa
  Activity: inactive
HT-29
  Activity: inactive
HCT-116 [2]
  Activity: inactive
MCF7
  Activity: inactive

## COc1ccc(CNC(=S)SCc2nc3sc(C)cc3c(=O)[nH]2)cc1
A549 [3]
  IC50: 29.1 µM
MDA-MB-231
  Activity: inactive
A549 [1]
  Activity: >=50%
HeLa
  Activity: inactive
HT-29
  Activity: inactive
HCT-116 [2]
  Activity: >=50%
HCT-116 [4]
  IC50: 24.5 µM
MCF7
  Activity: inactive

## Cc1cc2c(=O)[nH]c(CNC(=S)SCc3ccc(C#N)cc3)nc2s1
MDA-MB-231
  Activity: inactive
A549 [1]
  Activity: inactive
HeLa
  Activity: inactive
HT-29
  Activity: inactive
HCT-116 [2]
  Activity: inactive
MCF7
  Activity: inactive

## Cc1cc2c(=O)[nH]c(CNC(=S)SCc3ccc(F)cc3)nc2s1
MDA-MB-231
  Activity: inactive
A549 [1]
  Activity: inactive
HeLa
  Activity: inactive
HT-29
  Activity: inactive
HCT-116 [2]
  Activity: inactive
MCF7
  Activity: inactive

## Cc1cc2c(=O)[nH]c(CSC(=S)NCc3ccc(Br)cc3)nc2s1
A549 [3]
  IC50: 21.9 µM
MDA-MB-231
  Activity: inactive
A549 [1]
  Activity: >=50%
HeLa
  Activity: inactive
HT-29
  Activity: inactive
HCT-116 [2]
  Activity: >=50%
HCT-116 [4]
  IC50: 28.7 µM
MCF7
  Activity: inactive

## Cc1cc2c(=O)[nH]c(CNC(=S)SCc3ccc(Br)cc3)nc2s1
MDA-MB-231
  Activity: inactive
A549 [1]
  Activity: inactive
HeLa
  Activity: inactive
HT-29
  Activity: inactive
HCT-116 [2]
  Activity: inactive
MCF7
  Activity: inactive

## Cc1cc2c(=O)[nH]c(CNC(=S)SCc3ccccc3)nc2s1
MDA-MB-231
  Activity: inactive
A549 [1]
  Activity: inactive
HeLa
  Activity: inactive
HT-29
  Activity: inactive
HCT-116 [2]
  Activity: inactive
MCF7
  Activity: inactive

## Cc1ccc(CNC(=S)SCc2nc3sc(C)cc3c(=O)[nH]2)cc1
A549 [3]
  IC50: 26.5 µM
MDA-MB-231
  Activity: inactive
A549 [1]
  Activity: >=50%
HeLa
  Activity: inactive
HT-29
  Activity: inactive
HCT-116 [2]
  Activity: >=50%
HCT-116 [4]
  IC50: 28 µM
MCF7
  Activity: inactive

## Cc1cc2c(=O)[nH]c(CSC(=S)NCc3cccnc3)nc2s1
A549 [3]
  IC50: 5.79 µM
MDA-MB-231
  Activity: inactive
A549 [1]
  Activity: >=50%
HeLa
  Activity: inactive
HT-29
  Activity: inactive
HCT-116 [2]
  Activity: >=50%
HCT-116 [4]
  IC50: 9.3 µM
MCF7
  Activity: inactive

## Cc1cc2c(=O)[nH]c(CSC(=S)NCc3ccc(Cl)cc3)nc2s1
A549 [3]
  IC50: 11.3 µM
MDA-MB-231
  Activity: inactive
A549 [1]
  Activity: >=50%
HeLa
  Activity: inactive
HT-29
  Activity: inactive
HCT-116 [2]
  Activity: >=50%
HCT-116 [4]
  IC50: 25.1 µM
MCF7
  Activity: inactive

## COc1ccccc1CNC(=S)SCc1nc2sc(C)cc2c(=O)[nH]1
A549 [3]
  IC50: 7.01 µM
MDA-MB-231
  Activity: inactive
A549 [1]
  Activity: >=50%
HeLa
  Activity: inactive
HT-29
  Activity: inactive
HCT-116 [2]
  Activity: >=50%
HCT-116 [4]
  IC50: 18.1 µM
MCF7
  Activity: inactive

## Cc1cc2c(=O)[nH]c(CSC(=S)NCc3cccs3)nc2s1
A549 [3]
  IC50: 23 µM
MDA-MB-231
  Activity: inactive
A549 [1]
  Activity: >=50%
HeLa
  Activity: inactive
HT-29
  Activity: inactive
HCT-116 [2]
  Activity: >=50%
HCT-116 [4]
  IC50: 27.8 µM
MCF7
  Activity: inactive

## Cc1ccc(CSC(=S)NCc2nc3sc(C)cc3c(=O)[nH]2)cc1
MDA-MB-231
  Activity: inactive
A549 [1]
  Activity: inactive
HeLa
  Activity: inactive
HT-29
  Activity: inactive
HCT-116 [2]
  Activity: inactive
MCF7
  Activity: inactive

## CCOC(=O)c1ccc(CSC(=S)NCc2nc3sc(C)cc3c(=O)[nH]2)cc1
MDA-MB-231
  Activity: inactive
A549 [1]
  Activity: inactive
HeLa
  Activity: inactive
HT-29
  Activity: inactive
HCT-116 [2]
  Activity: inactive
MCF7
  Activity: inactive

## Cc1cc2c(=O)[nH]c(CSC(=S)NCc3ccc(F)cc3F)nc2s1
A549 [3]
  IC50: 16.2 µM
MDA-MB-231
  Activity: inactive
A549 [1]
  Activity: >=50%
HeLa
  Activity: inactive
HT-29
  Activity: inactive
HCT-116 [2]
  Activity: >=50%
HCT-116 [4]
  IC50: > 30 µM
MCF7
  Activity: inactive

## Cc1cc2c(=O)[nH]c(CSC(=S)NCc3ccc4c(c3)OCO4)nc2s1
A549 [3]
  IC50: 14 µM
MDA-MB-231
  Activity: inactive
A549 [1]
  Activity: >=50%
HeLa
  Activity: inactive
HT-29
  Activity: inactive
HCT-116 [2]
  Activity: >=50%
HCT-116 [4]
  IC50: 24.6 µM
MCF7
  Activity: inactive

## Cc1cc2c(=O)[nH]c(CSC(=S)NCc3ccco3)nc2s1
A549 [3]
  IC50: > 30 µM
MDA-MB-231
  Activity: inactive
A549 [1]
  Activity: >=50%
HeLa
  Activity: inactive
HT-29
  Activity: inactive
HCT-116 [2]
  Activity: >=50%
HCT-116 [4]
  IC50: 29.8 µM
MCF7
  Activity: inactive

## Cc1cc2c(=O)[nH]c(CSC(=S)NCc3ccccc3)nc2s1
A549 [3]
  IC50: 29.5 µM
MDA-MB-231
  Activity: inactive
A549 [1]
  Activity: >=50%
HeLa
  Activity: inactive
HT-29
  Activity: inactive
HCT-116 [2]
  Activity: >=50%
HCT-116 [4]
  IC50: > 30 µM
MCF7
  Activity: inactive

## Cc1cc2c(=O)[nH]c(CSC(=S)NCc3ccccc3F)nc2s1
A549 [3]
  IC50: > 30 µM
MDA-MB-231
  Activity: inactive
A549 [1]
  Activity: >=50%
HeLa
  Activity: inactive
HT-29
  Activity: inactive
HCT-116 [2]
  Activity: >=50%
HCT-116 [4]
  IC50: 29.7 µM
MCF7
  Activity: inactive

## Cc1cc2c(=O)[nH]c(CSC(=S)NCc3ccncc3)nc2s1
A549 [3]
  IC50: 7.43 µM
MDA-MB-231
  Activity: inactive
A549 [1]
  Activity: >=50%
HeLa
  Activity: inactive
HT-29
  Activity: inactive
HCT-116 [2]
  Activity: >=50%
HCT-116 [4]
  IC50: 14.1 µM
MCF7
  Activity: inactive

## Cc1cc2c(=O)[nH]c(CN(CCCNC(=O)CCCC[C@@H]3SC[C@@H]4NC(=O)N[C@@H]43)Cc3ccc(C#N)cc3)nc2s1
Sus scrofa
  Activity: inactive
A549 [5]
  Activity: inactive

## COc1cc(CNC(=S)SCc2nc3sc(C)cc3c(=O)[nH]2)cc(OC)c1OC
A549 [3]
  IC50: 7.89 µM
MDA-MB-231
  Activity: inactive
A549 [1]
  Activity: >=50%
HeLa
  Activity: inactive
HT-29
  Activity: inactive
HCT-116 [2]
  Activity: >=50%
HCT-116 [4]
  IC50: 14.9 µM
MCF7
  Activity: inactive

## COc1ccc(CSC(=S)NCc2nc3sc(C)cc3c(=O)[nH]2)cc1
MDA-MB-231
  Activity: inactive
A549 [1]
  Activity: inactive
HeLa
  Activity: inactive
HT-29
  Activity: inactive
HCT-116 [2]
  Activity: inactive
MCF7
  Activity: inactive

## O=C(O)CCCC[C@@H]1SC[C@@H]2NC(=O)N[C@@H]21
Sus scrofa
  Activity: inactive
A549 [5]
  Activity: inactive

## Cc1cc2c(=O)[nH]c(CSC(=S)NCc3ccc(Cl)cc3Cl)nc2s1
A549 [3]
  IC50: 29.5 µM
MDA-MB-231
  Activity: inactive
A549 [1]
  Activity: >=50%
HeLa
  Activity: inactive
HT-29
  Activity: inactive
HCT-116 [2]
  Activity: >=50%
HCT-116 [4]
  IC50: > 30 µM
MCF7
  Activity: inactive
